According to PubChem BioAssay:
Unmarked numbers belong to inactive results.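 How the source made its calls, unless noted: active means viability increase at or above a cutoff of the median across tested compounds plus 3 SD (cut at about 8.5% in these data, passing the limit was not always enough); inconclusive means some gains above the cutoff, reason not given; inactive means the rest.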

experiment: S. cerevisiae growth inhibition in restrictive medium, OD615, pilot screen, restrictive growth control, yeast lifespan reduction project (AID 706;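 active means growth inhibition above a set limit, 3 SD over mean compound inhibition, in both replicates, cut at about 43% in these data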;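 further: modified DeaD lifespan yeast strain shifted to restrictive glucose medium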); conditions: OD615, 48 h, at 10 µM, active compounds read high
How it was run: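 Buffer or medium: restrictive glucose medium (CSMM-D); test system: modified S. cerevisiae; doses: single dose of 10 µM compound final, 0.25% DMSO; schedule: 48 h compound exposure at 30 °C; detection: absorbance (optical density) measured at 615 nm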

Compound | growth inhibition
CCCc1cc(C(=O)Nc2ccccc2SC)no1 | -21.2%
Cc1ccc(C(=O)OCC(=O)Nc2ccc3c(c2)OCO3)o1 | -8.6%
COC(=O)C(C#N)C(=C1C(=O)CC(C)(C)CC1=O)c1ccc(O)cc1 (stereo not given) | 0.91%
COC(=O)c1cc(OC)c(OC)cc1NC(=O)c1ccc(Br)o1 | -3.21%
COc1cccc(NC(=O)CSc2nnc(Cc3cccn3C)n2-c2ccc(F)cc2)c1 | 13.1%
CCOc1ccc(N(CC(=O)OC)S(=O)(=O)c2ccc(OC)c(OC)c2)cc1 | -4.04%
COC(=O)C1=C(C)NC(C)=C(C(=O)OC)C1C1CC=CCC1 (stereo not given) | -21.7%
CCCCCn1c(=O)[nH]c2cc(C(=O)NCCN3CCOCC3)ccc2c1=O | -10.6%
COc1ccccc1OCC(=O)N1CCN(c2ccccc2OC)CC1 | -2.73%
COc1cccc(-c2nc(CS(=O)(=O)CC(=O)N3CCN(c4ccccn4)CC3)c(C)o2)c1 | -2.45%
CC1C(=O)C(C)C(c2cccs2)NC1c1cccs1 (stereo not given) | -0.61%
COc1ccc(N2C(=O)CCC(C(=O)N3CCCCC3)C2c2ccc(OC)c(OC)c2)cc1 (stereo not given) | -8.71%
COc1cccc(NC(=O)c2nc3nc(C)cc(C(F)F)n3n2)c1 | -11.1%
O=C(NCCN1CCOCC1)c1ccc2c(c1)N(Cc1ccccc1F)C(=O)CS2 | 7.02%
CCn1cc(C(=O)NCc2ccccc2OC)c(=O)c2cc(S(=O)(=O)N(C)C)ccc21 | -17.1%
CC1Cn2c(nnc2-c2ccc(F)cc2)S1 (stereo not given) | -14.2%
COc1ccc(NC(=O)CN(c2ccc(C(C)C)cc2)S(=O)(=O)c2c(C)noc2C)cc1OC | -5.8%
Cc1cc(C)c(C(=O)Nc2ccc(S(=O)(=O)Nc3onc(C)c3C)cc2)c(C)c1 | -9.75%
COc1ccc(C2CC(c3ccco3)n3ncnc3N2)cc1 (stereo not given) | 1.61%
CCCCn1c(CN2CCN(c3ccccc3)CC2)nc2c1c(=O)n(C)c(=O)n2C | 1.55%

Compound | growth inhibition
Cc1ccccc1NC(=O)C1CCCN(S(=O)(=O)c2cnc[nH]2)C1 (stereo not given) | 0.61%
CCOC(=O)C1CCCN(C(=O)c2cn(C)c(=O)c3cc(OC)c(OC)cc23)C1 (stereo not given) | -4.87%
O=C(C1CCN(S(=O)(=O)c2cccc3cccnc23)CC1)N1CCN(C2CCCCC2)CC1 | 0.815%
Cc1nnc2n(-c3ccc(Cl)cc3)c(=O)c3c4c(sc3n12)CN(C)CC4 | -10.1%
COc1ccc(OC)c(NC(=O)c2nnn(Cc3ccc(Br)cc3F)c2N)c1 | -7.43%
CCCOc1ccc2ccccc2c1/C=N/n1cnnc1 | 6.62%
CCOC(=O)C(C)(C)Sc1nc2c(cnn2-c2ccc(Cl)cc2)c(=O)[nH]1 | -0.62%
Cc1cccc(N2C(=O)CC(N3CCN(c4cccc(C(F)(F)F)c4)CC3)C2=O)c1 (stereo not given) | -8.65%
CC(=O)N1c2c(cc(Br)cc2S(=O)(=O)N2CCN(c3ccccn3)CC2)CC1C (stereo not given) | 1.97%
O=C(O)c1ccc2c(c1)C(=O)N(c1ccc(Cl)cn1)C2=O | -10.8%
CC(=O)c1sc(NC(=O)C2COc3ccccc3O2)nc1C (stereo not given) | -3.37%
COc1ccc(OC)c2[nH]c(=O)c(CCNC(=O)C(C)C)cc12 | -5.05%
COc1ccc(NC(=O)c2cc(C3CC3)on2)c(OC)c1 | 9.96%
Cc1noc(C(=O)Nc2ccc3c(c2)OCO3)c1Cl | 6.31%
CCC(CC)C(=O)NCCc1cc2ccc(C)cc2[nH]c1=O | 0.345%
CCCS(=O)(=O)N1CCN(C(=O)c2cccnc2)CC1 | -15.8%
CCCCn1c2c(c3ccccc31)CCc1nonc1-2 | -29.4%
COc1ccc(-c2[nH]c(-c3cccc(OC)c3)nc2SCC(=O)NCc2ccco2)cc1 | 1.65%
CC1=C(C(=O)OCc2ccccc2)C(c2ccco2)n2ncnc2N1 (stereo not given) | -3.8%
Cc1c(C)n(C)c2ccc(C(=O)NCc3cccs3)cc12 | 1.59%

experiment: doxorubicin toxicity protection in MRP-1 cells – H69AR cells, CellTiter-Glo, duplicate, MRP-1 activator project, pilot screen (AID 807); conditions: H69AR viability with doxorubicin, CellTiter-Glo luminescence; at 10 µM; active compounds read high;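 further: compound pretreatment 18-22 h then 72 h combined with doxorubicin; 0% = doxorubicin alone and 100% = vehicle without doxorubicin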

Compound | viability increase
CCCc1cc(C(=O)Nc2ccccc2SC)no1 | -3.07%
Cc1ccc(C(=O)OCC(=O)Nc2ccc3c(c2)OCO3)o1 | -1.03%
COC(=O)C(C#N)C(=C1C(=O)CC(C)(C)CC1=O)c1ccc(O)cc1 (stereo not given) | 0.99%
COC(=O)c1cc(OC)c(OC)cc1NC(=O)c1ccc(Br)o1 | -0.2%
COc1cccc(NC(=O)CSc2nnc(Cc3cccn3C)n2-c2ccc(F)cc2)c1 | -4.32%
CCOc1ccc(N(CC(=O)OC)S(=O)(=O)c2ccc(OC)c(OC)c2)cc1 | -0.96%
COC(=O)C1=C(C)NC(C)=C(C(=O)OC)C1C1CC=CCC1 (stereo not given) | -4.18%
CCCCCn1c(=O)[nH]c2cc(C(=O)NCCN3CCOCC3)ccc2c1=O | -0.3%
COc1ccccc1OCC(=O)N1CCN(c2ccccc2OC)CC1 | -2.73%
COc1cccc(-c2nc(CS(=O)(=O)CC(=O)N3CCN(c4ccccn4)CC3)c(C)o2)c1 | -0.47%
CC1C(=O)C(C)C(c2cccs2)NC1c1cccs1 (stereo not given) | 0.03%
COc1ccc(N2C(=O)CCC(C(=O)N3CCCCC3)C2c2ccc(OC)c(OC)c2)cc1 (stereo not given) | 0.42%
COc1cccc(NC(=O)c2nc3nc(C)cc(C(F)F)n3n2)c1 | 1.69%
O=C(NCCN1CCOCC1)c1ccc2c(c1)N(Cc1ccccc1F)C(=O)CS2 | 1.73%
CCn1cc(C(=O)NCc2ccccc2OC)c(=O)c2cc(S(=O)(=O)N(C)C)ccc21 | -5.34%
CC1Cn2c(nnc2-c2ccc(F)cc2)S1 (stereo not given) | -0.42%
COc1ccc(NC(=O)CN(c2ccc(C(C)C)cc2)S(=O)(=O)c2c(C)noc2C)cc1OC | -3.99%
Cc1cc(C)c(C(=O)Nc2ccc(S(=O)(=O)Nc3onc(C)c3C)cc2)c(C)c1 | 2.97%
COc1ccc(C2CC(c3ccco3)n3ncnc3N2)cc1 (stereo not given) | -0.91%
CCCCn1c(CN2CCN(c3ccccc3)CC2)nc2c1c(=O)n(C)c(=O)n2C | -3.11%

Compound | viability increase
Cc1ccccc1NC(=O)C1CCCN(S(=O)(=O)c2cnc[nH]2)C1 (stereo not given) | -2.13%
CCOC(=O)C1CCCN(C(=O)c2cn(C)c(=O)c3cc(OC)c(OC)cc23)C1 (stereo not given) | -3.62%
O=C(C1CCN(S(=O)(=O)c2cccc3cccnc23)CC1)N1CCN(C2CCCCC2)CC1 | -2.03%
Cc1nnc2n(-c3ccc(Cl)cc3)c(=O)c3c4c(sc3n12)CN(C)CC4 | -1.73%
COc1ccc(OC)c(NC(=O)c2nnn(Cc3ccc(Br)cc3F)c2N)c1 | 0.57%
CCCOc1ccc2ccccc2c1/C=N/n1cnnc1 | -5.76%
CCOC(=O)C(C)(C)Sc1nc2c(cnn2-c2ccc(Cl)cc2)c(=O)[nH]1 | -2.17%
Cc1cccc(N2C(=O)CC(N3CCN(c4cccc(C(F)(F)F)c4)CC3)C2=O)c1 (stereo not given) | 3.91%
CC(=O)N1c2c(cc(Br)cc2S(=O)(=O)N2CCN(c3ccccn3)CC2)CC1C (stereo not given) | 1.49%
O=C(O)c1ccc2c(c1)C(=O)N(c1ccc(Cl)cn1)C2=O | -2.33%
CC(=O)c1sc(NC(=O)C2COc3ccccc3O2)nc1C (stereo not given) | -1.12%
COc1ccc(OC)c2[nH]c(=O)c(CCNC(=O)C(C)C)cc12 | -0.71%
COc1ccc(NC(=O)c2cc(C3CC3)on2)c(OC)c1 | -1.92%
Cc1noc(C(=O)Nc2ccc3c(c2)OCO3)c1Cl | -3.47%
CCC(CC)C(=O)NCCc1cc2ccc(C)cc2[nH]c1=O | -2.76%
CCCS(=O)(=O)N1CCN(C(=O)c2cccnc2)CC1 | 1.08%
CCCCn1c2c(c3ccccc31)CCc1nonc1-2 | 1.75%
COc1ccc(-c2[nH]c(-c3cccc(OC)c3)nc2SCC(=O)NCc2ccco2)cc1 | -4.56%
CC1=C(C(=O)OCc2ccccc2)C(c2ccco2)n2ncnc2N1 (stereo not given) | -2.11%
Cc1c(C)n(C)c2ccc(C(=O)NCc3cccs3)cc12 | 3.39%
